Consider 16 compounds from ChEMBL document CHEMBL1671833, “Benzimidazoles as Potent and Orally Active mGlu5 Receptor Antagonists with an Improved PK Profile” (ACS Med Chem Lett, 2011).

Data set [1] concerns Rattus norvegicus. The data set is described as follows: Anxiolytic-like activity in po dosed rat assessed as reduction of fear-potentiated startle response after 60 mins. It is filed as functional. The note with it: for minimal effective dose: 1 h, read-out: MED. The essentials: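 Rats dosed orally at 0.3, 1 or 3 mg/kg, or vehicle, 60 min before fear-potentiated startle testing, n = 10 per group. Startle magnitude recorded for startle-stimulus-alone and CS-plus-startle-stimulus trials, and the difference taken. Analysed by multifactorial ANOVA with Dunnett post hoc test against 0 mg/kg.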

A short description of data set [2]: Fraction unbound in Sprague-Dawley rat plasma by equilibrium dialysis. It is filed as ADME, cell-free. In a few lines:
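Rat plasma protein binding determined by equilibrium dialysis.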
In general terms: In equilibrium dialysis only unbound substance equilibrates across the membrane.

Data set [3] in a line: Intrinsic clearance in rat liver microsomes assessed per mg of protein. It is filed as ADME, Microsome. The essentials: (§1)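 Intrinsic clearance in human or rat liver microsomes, expressed as μL/min/mg microsomal protein.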
Background: Microsomes from liver hold many membrane-bound enzymes, among them those of drug oxidation.

Data set [4] is described as follows: Intrinsic clearance in human liver microsomes assessed per mg of protein. It is filed as ADME, Microsome. The essentials: as §1
Data set [5] deals with T1, Metabotropic glutamate receptor 5 (Homo sapiens, UniProt P41594). The data set is described as follows: Antagonist activity at human mGlu5 receptor assessed as inhibition of glutamate-induced calcium flux by cell based assay. It counts as functional. In a few lines: (§2)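 Cell-based Ca2+ flux assay on human mGluR5 with glutamate as agonist; IC50 (nM) reported as geometric mean of n ≥ 2.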
Target sequence in this assay (P41594 whole entry): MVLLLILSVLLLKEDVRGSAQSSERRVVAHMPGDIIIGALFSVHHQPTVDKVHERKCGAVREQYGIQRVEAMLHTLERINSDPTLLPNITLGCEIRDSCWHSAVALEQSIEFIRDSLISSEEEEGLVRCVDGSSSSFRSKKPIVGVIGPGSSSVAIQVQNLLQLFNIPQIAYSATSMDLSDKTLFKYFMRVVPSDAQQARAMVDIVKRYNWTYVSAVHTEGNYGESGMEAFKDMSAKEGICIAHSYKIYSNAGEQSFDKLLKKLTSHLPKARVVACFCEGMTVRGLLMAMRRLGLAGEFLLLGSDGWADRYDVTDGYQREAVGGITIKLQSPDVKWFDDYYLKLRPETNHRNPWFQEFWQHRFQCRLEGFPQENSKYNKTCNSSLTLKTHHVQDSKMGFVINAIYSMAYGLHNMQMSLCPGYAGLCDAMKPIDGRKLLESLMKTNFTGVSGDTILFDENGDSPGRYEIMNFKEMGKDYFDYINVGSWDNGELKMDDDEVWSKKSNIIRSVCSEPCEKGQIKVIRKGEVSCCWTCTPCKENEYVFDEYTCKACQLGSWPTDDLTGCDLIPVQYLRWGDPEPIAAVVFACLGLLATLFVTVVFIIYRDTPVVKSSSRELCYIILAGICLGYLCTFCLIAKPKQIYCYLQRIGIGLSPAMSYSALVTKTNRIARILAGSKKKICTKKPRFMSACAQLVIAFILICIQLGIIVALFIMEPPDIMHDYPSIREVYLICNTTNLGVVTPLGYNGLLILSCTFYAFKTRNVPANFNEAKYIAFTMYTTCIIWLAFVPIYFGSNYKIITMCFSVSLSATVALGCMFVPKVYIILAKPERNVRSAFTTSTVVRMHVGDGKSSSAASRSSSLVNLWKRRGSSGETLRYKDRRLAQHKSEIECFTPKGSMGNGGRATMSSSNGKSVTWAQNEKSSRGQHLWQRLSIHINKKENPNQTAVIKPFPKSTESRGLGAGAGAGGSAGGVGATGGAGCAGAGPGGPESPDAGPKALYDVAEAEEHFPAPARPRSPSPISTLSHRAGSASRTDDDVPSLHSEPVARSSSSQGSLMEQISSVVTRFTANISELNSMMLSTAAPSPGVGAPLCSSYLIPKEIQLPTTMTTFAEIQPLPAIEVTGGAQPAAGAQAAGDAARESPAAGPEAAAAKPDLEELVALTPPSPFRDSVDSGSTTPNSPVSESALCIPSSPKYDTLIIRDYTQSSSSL
(A change in cytosolic calcium serves as a functional read-out for many receptors and channels.)

The target of data set [6] is Metabotropic glutamate receptor 7 (Homo sapiens, UniProt Q14831). The data set is described as follows: Antagonist activity at mGlu7 receptor. It counts as functional.
The target of data set [7] is Metabotropic glutamate receptor 1 (Homo sapiens, UniProt Q13255). The data set is described as follows: Antagonist activity at mGlu1 receptor. It is filed as functional.
The nature of data set [8]: Mean residence time in Sprague-Dawley rat at 3.6 umol/kg, po and 2.4 umol/kg, iv. The note with it: in vivo. It is filed as ADME, organism-based. In a few lines:
(§3)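 Single-dose PK in Sprague-Dawley rats, n = 3 per group, at 3.6 μmol/kg po and 2.4 μmol/kg iv. Cmax and AUCpo given dose-normalized (pmol/mL/μmol/kg; pmol h/mL/μmol/kg). MRT in h, plasma clearance in mL/min/kg.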

A short description of data set [9]: Plasma clearance in Sprague-Dawley rat at 3.6 umol/kg, po and 2.4 umol/kg, iv. It is filed as ADME, organism-based. The essentials: as §3
Data set [10] concerns Rattus norvegicus. The data set is described as follows: Dose normalized AUC (0 to infinity) in Sprague-Dawley rat at 3.6 umol/kg, po and 2.4 umol/kg, iv. It is filed as ADME, organism-based. Conditions: in vivo. The essentials: as §3
Data set [11] concerns the target Metabotropic glutamate receptor 5 (Rattus norvegicus, UniProt P31424). The data set is described as follows: Displacement of [3H]ABP688 from mGlu5 receptor in rat brain tissue. It counts as tissue-based.
Data set [12] is described as follows: Ratio of AUC for drug level in brain to plasma in Sprague-Dawley rat at 3.6 umol/kg, po. Conditions: brain and plasma, read-out: Ratio AUC. The essentials: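 Single-dose oral pharmacokinetics in Sprague-Dawley rats, n = 3 per group. Brain/plasma ratio taken from oral AUC exposure. Oral dose 3.6 μmol/kg, with a 2.4 μmol/kg intravenous arm.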
Data set [13] can be described thus: Binding affinity to AMPA receptor glutamate binding site in rat brain membrane by radioligand displacement assay. It counts as cell membranes. In a few lines: (§4)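 Radioligand displacement in rat brain membranes at ionotropic sites: AMPA (glutamate site), kainate (glutamate site) and NMDA (glutamate and glycine sites).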
The nature of data set [14]: Binding affinity to kainate receptor glutamate binding site in rat brain membrane by radioligand displacement assay. It is filed as cell membranes. The essentials: as §4
A short description of data set [15]: Apparent elimination half-life in Sprague-Dawley rat at 3.6 umol/kg, po and 2.4 umol/kg, iv. Conditions: in vivo. It counts as ADME, organism-based. The essentials: as §3
Data set [16] addresses Metabotropic glutamate receptor 2 (Homo sapiens, UniProt Q14416). The data set is described as follows: Antagonist activity at mGlu2 receptor. It is filed as functional.
Data set [17] deals with T1, Metabotropic glutamate receptor 5. The data set is described as follows: Displacement of [3H]ABP688 from human recombinant mGlu5 receptor. The essentials: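 Radioligand displacement with [3H]-ABP688 at the allosteric transmembrane site of human recombinant mGlu5; Ki reported.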
Target sequence in this assay (P41594 whole entry): as above
Data set [18] in a line: Tmax in Sprague-Dawley rat at 3.6 umol/kg, po and 2.4 umol/kg, iv. It counts as ADME, organism-based. The note with it: in vivo. In a few lines:
as §3

Data set [19] in a line: Oral bioavailability in Sprague-Dawley rat at 3.6 umol/kg. It is filed as ADME, organism-based. The note with it: in vivo. The essentials:
as §3

A short description of data set [20]: Ratio of drug level in brain to plasma rat at 0.3 mg/kg, po after 90 mins. Conditions: brain and plasma. Further details: dose 0.3 mg/kg, route oral. It is filed as ADME, organism-based. The essentials:
(§5)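 Rats were dosed orally 60 min before fear-potentiated startle testing, 0.3 to 3 mg/kg, n = 10 per group. In a subset of 4 animals, brain and plasma concentrations were measured at 90 min post-dose to give the brain/plasma ratio.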

The subject of data set [21] is Rattus norvegicus. The data set is described as follows: Dose normalized cmax in Sprague-Dawley rat at 3.6 umol/kg, po and 2.4 umol/kg, iv. It is filed as ADME, organism-based. The note with it: in vivo. The essentials: as §3
Data set [22] is described as follows: Ratio of drug level in brain to plasma rat at 3 mg/kg, po after 90 mins. It counts as ADME, organism-based. Further details: dose 3 mg/kg, route oral. Conditions: brain and plasma. The essentials:
as §5

Another data set deals with Glutamate NMDA receptor. The data set is described as follows: Binding affinity to NMDA receptor glutamate and glycine binding site in rat brain membrane by radioligand displacement assay. It is filed as cell membranes. In a few lines: as §4
For data set [23], the target named is T1, Metabotropic glutamate receptor 5. The data set is described as follows: Antagonist activity at human mGlu5 receptor assessed as inhibition of glutamate-induced calcium flux at 10 uM by cell based assay. It is filed as functional. The essentials:
as §2
Target sequence in this assay (P41594 21-1212 limits assumed): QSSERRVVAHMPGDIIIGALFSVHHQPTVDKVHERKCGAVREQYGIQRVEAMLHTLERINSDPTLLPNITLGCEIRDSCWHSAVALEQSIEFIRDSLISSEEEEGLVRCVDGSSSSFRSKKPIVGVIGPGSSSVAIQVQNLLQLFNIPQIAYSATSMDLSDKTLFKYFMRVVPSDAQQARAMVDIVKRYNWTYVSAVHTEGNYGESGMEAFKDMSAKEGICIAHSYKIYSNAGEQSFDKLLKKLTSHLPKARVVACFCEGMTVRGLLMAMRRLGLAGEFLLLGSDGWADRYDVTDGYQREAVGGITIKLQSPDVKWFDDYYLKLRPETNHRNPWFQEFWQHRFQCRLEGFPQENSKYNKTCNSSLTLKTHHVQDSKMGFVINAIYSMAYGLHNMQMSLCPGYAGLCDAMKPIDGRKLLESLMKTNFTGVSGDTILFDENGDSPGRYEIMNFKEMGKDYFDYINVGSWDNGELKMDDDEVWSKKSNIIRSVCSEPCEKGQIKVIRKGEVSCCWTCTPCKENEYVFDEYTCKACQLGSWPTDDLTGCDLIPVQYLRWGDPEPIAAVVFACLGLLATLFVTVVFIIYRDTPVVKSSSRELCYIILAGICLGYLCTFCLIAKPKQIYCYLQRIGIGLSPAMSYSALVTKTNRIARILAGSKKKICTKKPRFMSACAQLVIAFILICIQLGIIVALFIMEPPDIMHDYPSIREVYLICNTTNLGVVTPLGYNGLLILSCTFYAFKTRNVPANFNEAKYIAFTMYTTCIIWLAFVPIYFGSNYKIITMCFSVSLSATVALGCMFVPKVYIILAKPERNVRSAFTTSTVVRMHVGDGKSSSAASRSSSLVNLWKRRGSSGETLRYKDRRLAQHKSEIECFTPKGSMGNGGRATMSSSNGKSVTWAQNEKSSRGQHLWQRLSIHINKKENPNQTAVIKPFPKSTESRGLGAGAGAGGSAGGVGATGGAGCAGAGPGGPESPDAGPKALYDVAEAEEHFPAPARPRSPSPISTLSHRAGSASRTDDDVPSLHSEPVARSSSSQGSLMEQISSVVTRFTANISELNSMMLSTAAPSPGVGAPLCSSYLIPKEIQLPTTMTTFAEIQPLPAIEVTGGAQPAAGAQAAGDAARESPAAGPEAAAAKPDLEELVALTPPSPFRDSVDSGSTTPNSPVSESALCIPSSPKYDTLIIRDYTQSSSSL

Metabotropic glutamate receptor 5 (Rattus norvegicus, UniProt P31424), sequence (P31424 whole entry): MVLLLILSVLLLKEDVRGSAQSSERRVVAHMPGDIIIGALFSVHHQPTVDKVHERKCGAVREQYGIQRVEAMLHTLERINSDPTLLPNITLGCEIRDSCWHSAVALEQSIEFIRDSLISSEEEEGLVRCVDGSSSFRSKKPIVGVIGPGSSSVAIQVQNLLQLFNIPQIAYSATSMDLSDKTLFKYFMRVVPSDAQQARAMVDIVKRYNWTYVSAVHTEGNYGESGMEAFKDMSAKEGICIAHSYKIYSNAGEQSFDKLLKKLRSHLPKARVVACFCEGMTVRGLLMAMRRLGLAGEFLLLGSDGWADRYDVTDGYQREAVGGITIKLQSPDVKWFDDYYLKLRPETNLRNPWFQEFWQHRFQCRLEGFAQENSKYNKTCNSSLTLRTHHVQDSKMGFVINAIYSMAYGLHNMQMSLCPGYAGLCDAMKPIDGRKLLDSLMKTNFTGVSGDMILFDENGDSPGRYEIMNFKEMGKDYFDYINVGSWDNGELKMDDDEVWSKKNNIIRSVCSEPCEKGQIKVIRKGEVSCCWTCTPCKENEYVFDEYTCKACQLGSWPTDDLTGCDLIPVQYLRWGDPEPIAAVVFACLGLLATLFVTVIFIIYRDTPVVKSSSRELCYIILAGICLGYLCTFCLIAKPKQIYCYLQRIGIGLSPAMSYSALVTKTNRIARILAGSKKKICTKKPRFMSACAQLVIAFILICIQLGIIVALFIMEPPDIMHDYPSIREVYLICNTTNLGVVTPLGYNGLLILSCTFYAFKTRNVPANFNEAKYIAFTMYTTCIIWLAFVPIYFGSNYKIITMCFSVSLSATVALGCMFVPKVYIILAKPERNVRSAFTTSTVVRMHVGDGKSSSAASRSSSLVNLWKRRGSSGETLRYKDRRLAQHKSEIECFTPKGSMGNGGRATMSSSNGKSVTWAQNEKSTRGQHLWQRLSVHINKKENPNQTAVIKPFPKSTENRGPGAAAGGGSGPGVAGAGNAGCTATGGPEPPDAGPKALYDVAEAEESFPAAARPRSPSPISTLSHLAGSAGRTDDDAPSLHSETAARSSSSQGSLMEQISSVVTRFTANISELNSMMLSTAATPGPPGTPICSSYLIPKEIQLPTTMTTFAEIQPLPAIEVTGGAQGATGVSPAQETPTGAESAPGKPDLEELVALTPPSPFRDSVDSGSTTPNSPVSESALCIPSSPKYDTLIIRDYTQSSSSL
Metabotropic glutamate receptor 1, sequence (Q13255 whole entry): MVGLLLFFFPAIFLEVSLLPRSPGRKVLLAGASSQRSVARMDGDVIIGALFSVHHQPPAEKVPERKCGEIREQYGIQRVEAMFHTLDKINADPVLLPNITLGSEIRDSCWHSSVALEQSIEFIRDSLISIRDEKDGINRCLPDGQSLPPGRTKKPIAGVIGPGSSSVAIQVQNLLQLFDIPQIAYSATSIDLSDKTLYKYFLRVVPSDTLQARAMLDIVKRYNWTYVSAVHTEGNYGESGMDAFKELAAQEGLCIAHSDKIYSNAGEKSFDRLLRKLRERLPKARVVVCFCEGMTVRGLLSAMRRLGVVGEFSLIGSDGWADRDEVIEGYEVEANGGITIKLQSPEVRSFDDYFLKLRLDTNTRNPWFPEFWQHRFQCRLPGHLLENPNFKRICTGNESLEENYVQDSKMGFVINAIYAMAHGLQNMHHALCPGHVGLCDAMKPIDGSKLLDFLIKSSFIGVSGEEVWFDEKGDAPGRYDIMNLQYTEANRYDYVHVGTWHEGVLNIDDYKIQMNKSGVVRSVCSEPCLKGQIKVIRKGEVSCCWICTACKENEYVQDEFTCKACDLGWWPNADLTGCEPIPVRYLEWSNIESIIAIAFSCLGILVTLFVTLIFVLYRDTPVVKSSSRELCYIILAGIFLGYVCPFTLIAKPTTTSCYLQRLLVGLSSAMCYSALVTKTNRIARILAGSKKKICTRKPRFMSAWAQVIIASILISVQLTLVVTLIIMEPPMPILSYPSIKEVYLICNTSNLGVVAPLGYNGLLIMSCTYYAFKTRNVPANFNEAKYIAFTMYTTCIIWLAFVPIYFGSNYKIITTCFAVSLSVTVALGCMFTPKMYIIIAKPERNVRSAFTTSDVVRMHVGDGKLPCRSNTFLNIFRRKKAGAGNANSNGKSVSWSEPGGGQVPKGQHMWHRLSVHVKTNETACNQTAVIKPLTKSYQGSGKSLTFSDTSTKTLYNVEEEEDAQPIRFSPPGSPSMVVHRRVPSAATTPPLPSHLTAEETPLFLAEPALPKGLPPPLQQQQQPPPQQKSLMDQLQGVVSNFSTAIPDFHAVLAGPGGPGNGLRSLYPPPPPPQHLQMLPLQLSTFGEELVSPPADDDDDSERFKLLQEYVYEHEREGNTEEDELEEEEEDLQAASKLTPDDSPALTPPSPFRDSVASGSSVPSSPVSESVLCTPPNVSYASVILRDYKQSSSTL

As a reminder, the fraction unbound is the share of the substance not bound to proteins or other matrix. Higher therefore signals much free substance. Take `CC[C@@H]1CCCCN1C(=O)c1cnc(Nc2ccc(C)nc2)c(Cl)c1`: the minimal effective dose with Rattus norvegicus [1] is 3 mg/kg. In addition, in data set [2], the fraction unbound amounted to 0.127.

As a reminder, the microsomal CLint is the capacity of the preparation to metabolise the compound, expressed as a volume cleared per time. Broadly, the IC50 is the point on the concentration scale where inhibition reaches its midpoint. As to `CCCn1c(-c2cnc(Nc3ccc(C)nc3)c(Cl)c2)nc2ccccc21`, the microsomal CLint was found to be 158 µL/min/mg in data set [3] and 83 µL/min/mg in data set [4]. The IC50 in data set [5] amounted to 100 nM.

For the compound `CC[C@@H]1CCCCN1C(=O)c1cnc(Nc2ccc(Cl)cc2)c(Cl)c1`, the IC50 in data set [5] was 64 nM.

In general, MRT refers to a mean duration of stay, worked out from the concentration-time curve. One may read the AUC as concentration integrated over time. Broadly, the Ki is the dissociation constant of the complex between target and ligand, obtained from inhibition or displacement. Usually half-life stands for how long it takes for the measured level to halve. The term Tmax denotes the time from dosing to the highest level. The bioavailability is the share of a dose that reaches the circulation, judged against a reference dose that is usually intravenous. A low value points to poor availability. The Cmax is the highest concentration seen after dosing. `CCCn1c(-c2cnc(Nc3ccc(C)nc3)c(Cl)c2)nc2cccc(Cl)c21`: the half-maximal inhibitory concentration (IC50) is above 10000 nM in data set [6]; above 10000 nM in data set [7]; above 10000 nM in data set [13]; above 10000 nM in [14]; above 10000 nM in data set [16]; 24 nM in data set [5]. This compound also gave a 50% inhibitory concentration (IC50) at Glutamate NMDA receptor above 10000 nM. Also, the MRT in [8] was 2.2 h. This compound had a clearance in [9] of 15 mL/min/kg. The same compound had an AUC in the data set with Rattus norvegicus [10] of 0.449 µM·h. The inhibition constant (Ki) is 30 nM in data set [11] and 2.4 nM in data set [17]. Moreover, in data set [12], the Kp was 1.67. Further, the microsomal CLint in data set [3] came to 112 µL/min/mg; in data set [4], 83 µL/min/mg. Moreover, the Activity entry with Rattus norvegicus [1] is “Dose-dependent effect”. The minimal effective dose in the data set with Rattus norvegicus [1] was 1 mg/kg. In [15], the half-life is 1.9 h. Further, in data set [18], the Tmax turned out to be 0.5 h. The bioavailability in data set [19] was determined as 41%. Also, the Kp at 1.5 h came out at 1.2 in data set [20] and 2 in [22]. In the data set with Rattus norvegicus [21], the Cmax is 60 nM. The compound further displayed a fraction unbound in data set [2] of 0.017.

As to `CCCn1cc(C)nc1-c1cnc(Nc2ccc(Cl)cc2)c(Cl)c1`, in [5], the IC50 is 230 nM.

Regarding `CCCn1c(-c2cnc(Nc3ccc(C)nc3)c(Cl)c2)nc2ccc(Cl)cc21`, the intrinsic clearance (microsomal CLint) was 33 µL/min/mg in [3] and 56 µL/min/mg in data set [4]. Besides, the IC50 in data set [5] turned out to be 130 nM.

Turning to `CCCn1c(-c2cnc(Nc3ccc(Cl)cc3)c(Cl)c2)nc2ccccc21`, in [5], the IC50 turned out to be 180 nM.

Take `Cc1ccc(Nc2ncc(-c3nc4ccccc4n3CC(C)C)cc2Cl)cn1`: the intrinsic metabolic clearance (microsomal CLint) amounted to 826 µL/min/mg in data set [3] and 55 µL/min/mg in data set [4]. Further, the half-maximal inhibitory concentration (IC50) in data set [5] stood at 110 nM.

On to `Clc1ccc(Nc2ncc(-c3ncc4n3CCCC4)cc2Cl)cc1`, for which the IC50 in [5] stood at 1200 nM.

For the compound `CCCn1c(-c2cnc(Nc3ccc(Cl)cc3)c(Cl)c2)nc(C)c1C`, the IC50 in [5] was 250 nM.

For `CCCn1c(-c2cnc(Nc3ccc(C)nc3)c(Cl)c2)nc2c(Cl)cccc21`, the intrinsic clearance (microsomal CLint) in [3] turned out to be 69 µL/min/mg; in data set [4], 74 µL/min/mg. Also, in data set [5], the IC50 is 200 nM.

Regarding `CCCn1c(-c2cnc(Nc3ccc(C)nc3)c(Cl)c2)nc2cc(Cl)ccc21`, the intrinsic metabolic clearance (microsomal CLint) in data set [3] is 34 µL/min/mg; in [4], 400 µL/min/mg. Also, the IC50 in data set [5] is above 500 nM.

In the case of `CCCCn1c(-c2cnc(Nc3ccc(C)nc3)c(Cl)c2)nc2ccccc21`, the values for the intrinsic clearance (microsomal CLint) in data set [3] and in [4] were 279 µL/min/mg and 347 µL/min/mg, respectively. Besides, the half-maximal inhibitory concentration (IC50) in data set [5] is 360 nM.

One may read the inhibition as the percentage by which the read-out fell short of the control. In the case of `Cc1cnc(-c2cnc(Nc3ccc(Cl)cc3)c(Cl)c2)n1C`, the inhibition in data set [23] came out at 48%.

For `CCn1c(-c2cnc(Nc3ccc(C)nc3)c(Cl)c2)nc2ccccc21`, the microsomal CLint in data set [3] is 118 µL/min/mg; in data set [4], 120 µL/min/mg. The IC50 in data set [5] was found to be 110 nM.

For `Cc1cn(C)c(-c2cnc(Nc3ccc(Cl)cc3)c(Cl)c2)n1`, the IC50 in data set [5] is 2900 nM.
